Assay results: ChEMBL document CHEMBL1145606, “Discovery of amino-acetonitrile derivatives, a new class of synthetic anthelmintic compounds” (2008)

Key:
Assay type in all cases: functional
[1] = test system: Trichostrongylus colubriformis; assay: Anthelmintic activity against levamisole-resistant Trichostrongylus colubriformis isolate by larva development assay
Summary of the method: (§1)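 Larval development assay: test compounds were embedded in an agar-based nutritive medium that supports development from eggs to third-stage larvae (L3). Plates were incubated for 6 days at 28 °C and 80% relative humidity, and egg hatching and larval development were recorded. Values are means of three experiments.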

Haemonchus contortus [2] = assay: Anthelmintic activity against benzimidazole-resistant Haemonchus contortus isolate by larva development assay; summary of the method: as §1
Haemonchus contortus [3] = assay: Anthelmintic activity against Haemonchus contortus infected in gerbils assessed as reduction in worm count at 10 mg/kg, po; design: scale not given: the % may be the effect or the level left
Summary of the method: (§2)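 Gerbils (Meriones unguiculatus) were artificially infected with H. contortus larvae 6 days, or T. colubriformis larvae 5 days, before treatment. They were then dosed orally or subcutaneously, and controls received a placebo formulation. Three days post-treatment the animals were sacrificed and dissected for worm recovery.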

[4] = test system: Trichostrongylus colubriformis; assay: Anthelmintic activity against Trichostrongylus colubriformis infected in gerbils assessed as reduction in worm count at 10 mg/kg, po; design: scale not given: the % may be the effect or the level left; summary of the method: as §2
[5] = test system: Trichostrongylus colubriformis; assay: Anthelmintic activity against Trichostrongylus colubriformis infected in gerbils assessed as reduction in worm count at 1 mg/kg, sc; design: scale not given: the % may be the effect or the level left; settings: route subcutaneous; summary of the method: as §2
[6] = test system: Trichostrongylus colubriformis; assay: Anthelmintic activity against Trichostrongylus colubriformis infected in gerbils assessed as reduction in worm count at 1 mg/kg, po; design: scale not given: the % may be the effect or the level left; summary of the method: as §2
Haemonchus contortus [7] = assay: Anthelmintic activity against Haemonchus contortus infected in gerbils assessed as reduction in worm count at 1 mg/kg, po; design: scale not given: the % may be the effect or the level left; summary of the method: as §2
Haemonchus contortus [8] = assay: Anthelmintic activity against Haemonchus contortus infected in gerbils assessed as reduction in worm count at 1 mg/kg, sc; design: scale not given: the % may be the effect or the level left; settings: route subcutaneous; summary of the method: as §2
[9] = test system: Trichostrongylus colubriformis; assay: Anthelmintic activity against Trichostrongylus colubriformis infected in gerbils assessed as reduction in worm count at 3.2 mg/kg, po; design: scale not given: the % may be the effect or the level left; summary of the method: as §2
Haemonchus contortus [10] = assay: Anthelmintic activity against Haemonchus contortus infected in gerbils assessed as reduction in worm count at 3.2 mg/kg, po; design: scale not given: the % may be the effect or the level left; summary of the method: as §2

## CC(C#N)(COc1ccc(C(F)(F)F)cc1)NC(=O)c1ccc(C(F)(F)F)cc1 (stereo not drawn)
[1]
  EC100: >10 ppm
Haemonchus contortus [2]
  EC100: >10 ppm

## C[C@@](C#N)(COc1cc(C#N)ccc1C(F)(F)F)NC(=O)c1ccc(SC(F)(F)F)cc1
[1]
  EC100: >10 ppm
Haemonchus contortus [2]
  EC100: 10 ppm

## CC(C#N)(COc1ccccc1C(F)(F)F)NC(=O)c1ccc(-c2ccccc2)cc1 (stereo not drawn)
[1]
  EC100: >10 ppm
Haemonchus contortus [2]
  EC100: >10 ppm

## CC(C#N)(COc1ccc(Cl)cc1Cl)NC(=O)c1ccc(OC(F)(F)F)cc1 (stereo not drawn)
Haemonchus contortus [3]
  Activity: 94%
[1]
  EC100: 0.1 ppm
[4]
  Activity: 100%
Haemonchus contortus [2]
  EC100: 0.1 ppm

## CC(C#N)(COc1cc(F)c(F)cc1C(F)(F)F)NC(=O)c1ccc(OC(F)(F)F)cc1 (stereo in doubt; 19)
[5]
  Activity: 75%
[1]
  EC100: 0.032 ppm
[6]
  Activity: 73%
Haemonchus contortus [7]
  Activity: 99%
Haemonchus contortus [8]
  Activity: 99%
Haemonchus contortus [2]
  EC100: 0.01 ppm

## CC(C#N)(COc1ccccc1Cl)NC(=O)c1cccc(OC(F)(F)F)c1 (stereo not drawn)
[1]
  EC100: 10 ppm
Haemonchus contortus [2]
  EC100: >10 ppm

## c1ccc2[nH]c(-c3cscn3)nc2c1 [THIABENDAZOLE]
[1]
  EC100: 1 ppm
Haemonchus contortus [2]
  EC100: 10 ppm

## CC(C#N)(COc1cccc(F)c1)NC(=O)c1ccc(OC(F)(F)F)cc1 (stereo not drawn)
[1]
  EC100: 1 ppm
Haemonchus contortus [2]
  EC100: 0.32 ppm

## CC(C#N)(COc1ccccc1Cl)NC(=O)c1ccc(F)cc1 (stereo not drawn)
[1]
  EC100: 1 ppm
Haemonchus contortus [2]
  EC100: 3.2 ppm

## CC(C#N)(COc1ccc(F)cc1Cl)NC(=O)c1ccc(OC(F)(F)F)cc1 (stereo not drawn)
[9]
  Activity: 77%
[1]
  EC100: 0.032 ppm
Haemonchus contortus [10]
  Activity: 98%
Haemonchus contortus [2]
  EC100: 0.032 ppm

## c1ccc([C@H]2CN3CCSC3=N2)cc1 [LEVAMISOLE]
[1]
  EC100: 10 ppm
Haemonchus contortus [2]
  EC100: 0.32 ppm

## CC(C#N)(COc1ccccc1)NC(=O)c1ccc(C(F)(F)F)cc1 (stereo not drawn)
[1]
  EC100: >10 ppm
Haemonchus contortus [2]
  EC100: >10 ppm

## CC(C#N)(COc1ccccc1Cl)NC(=O)c1ccccc1C(F)(F)F (stereo not drawn)
[1]
  EC100: >10 ppm
Haemonchus contortus [2]
  EC100: >10 ppm

## CC(C#N)(COc1ccc(C#N)cc1C(F)(F)F)NC(=O)c1ccc(C(F)(F)F)cc1 (stereo not drawn)
[1]
  EC100: 0.1 ppm
[6]
  Activity: 91%
Haemonchus contortus [7]
  Activity: 97%
Haemonchus contortus [2]
  EC100: 0.1 ppm

## CC(C#N)(COc1ccccc1Cl)NC(=O)c1ccc(C(F)(F)F)cc1F (stereo not drawn)
[1]
  EC100: 0.32 ppm
Haemonchus contortus [2]
  EC100: 0.32 ppm

## CC(C#N)(COc1cc(F)c(F)cc1C(F)(F)F)NC(=O)c1ccc(OC(F)(F)F)cc1 (single isomer, unassigned; (-))
[1]
  EC100: 0.01 ppm
Haemonchus contortus [2]
  EC100: 0.0032 ppm

## CC(C#N)(COc1ccccc1C(F)(F)F)NC(=O)c1ccc(OC(F)(F)F)cc1 (stereo not drawn)
Haemonchus contortus [3]
  Activity: 98%
[1]
  EC100: 0.01 ppm
[4]
  Activity: 97%
Haemonchus contortus [2]
  EC100: 0.01 ppm

## CCc1ccccc1OCC(C)(C#N)NC(=O)c1ccc(OC(F)(F)F)cc1 (stereo not drawn)
[1]
  EC100: 0.32 ppm
Haemonchus contortus [2]
  EC100: 0.32 ppm

## CC(C#N)(COc1ccc(C#N)cc1C(F)(F)F)NC(=O)c1ccc(SC(F)(F)F)cc1 (stereo not drawn)
[5]
  Activity: 86%
[1]
  EC100: 0.032 ppm
[6]
  Activity: 98%
Haemonchus contortus [7]
  Activity: 90%
Haemonchus contortus [8]
  Activity: 92%
Haemonchus contortus [2]
  EC100: 0.032 ppm

## C[C@](C#N)(COc1cc(C#N)ccc1C(F)(F)F)NC(=O)c1ccc(SC(F)(F)F)cc1 [MONEPANTEL]
[1]
  EC100: 0.01 ppm
Haemonchus contortus [2]
  EC100: 0.0032 ppm

## Cc1ccc(C(=O)NC(C)(C#N)COc2ccccc2Cl)cc1 (stereo not drawn)
[1]
  EC100: >10 ppm
Haemonchus contortus [2]
  EC100: >10 ppm
